Published values from different studies.

CCc1cc(OC)c2nccc(N3CCc4c(cc(Cn5ccnc5)cc4-c4cn(C)nc4C(F)(F)F)C3=O)c2c1 — Vd (male CD-1 mouse; plasma; intravenous; 3 mg/kg): 0.7 L/kg
COc1nc(-c2cc(C)c(N[C@@H](C)c3ccc(F)cc3)nn2)ccc1-n1cnc(C)c1 — Vd (male CD-1 mouse; plasma; intravenous; 1 mg/kg; single dose): 1.02 L/kg
COc1ccc2nccc(N3CCc4c(cc(Cn5ccnc5)cc4-c4cn(C)nc4C(F)(F)F)C3=O)c2c1 — Vd (male CD-1 mouse; plasma; intravenous; 3 mg/kg): 1 L/kg
CC[C@H](C)[C@@H]1NC(=O)[C@@](C)(NC(=O)[C@H](CCCNC(=N)N)NC(=O)[C@H](CC(C)C)NC(=O)[C@@H](NC(=O)[C@H](CCC(N)=O)NC(=O)[C@H](CC(C)C)NC(C)=O)[C@@H](C)O)CCCC=CCCC[C@@](C)(C(=O)N[C@@H](CC(C)C)C(=O)N[C@@H](Cc2ccc3ccccc3c2)C(N)=O)NC(=O)[C@H](CCCNC(=N)N)NC(=O)[C@H](CCC(N)=O)NC1=O — Vd (male BALB/c mouse; plasma; intravenous; 5 mg/kg): 0.0692 L/kg
CC(C)(C)c1ccc(O)c(CN(Cc2cc(C(C)(C)C)ccc2O)C2CCC(NC(N)=O)CC2)c1 (centres unmarked) — Vd (male C57BL/6 mouse; plasma; intraperitoneal; 25 mg/kg; single dose): 5.6 L
COc1nc(-c2cc(C)c(N[C@@H](C)c3cc(F)cc(F)c3)nn2)ccc1-n1cnc(C)c1 — Vd (male CD-1 mouse; plasma; intravenous; 1 mg/kg; single dose): 2.1 L/kg
COc1cc(C(=O)N2CCC(N3CCN(C)CC3)CC2)ccc1Nc1ncc2c(n1)N(C)c1ccccc1C(=O)N2C — Vd (mouse; plasma; intravenous; 1 mg/kg): 1.71 L/kg
CN1CCN(CC2CCN(c3nccc4[nH]c(-c5cc(F)cc(F)c5)nc34)CC2)CC1 — Vd (BALB/c mouse; blood; intravenous; 2 mg/kg): 37 L/kg
CCc1cc(C(=O)NC)c2nccc(N3CCc4c(cc(Cn5ccnc5)cc4-c4cn(C)nc4C(F)(F)F)C3=O)c2c1 — Vd (male CD-1 mouse; plasma; intravenous; 3 mg/kg): 0.4 L/kg
C=CC(=O)N1CC2CC(n3nc(-c4ccc(C(=O)Nc5ccccn5)cc4)c4c(N)ncnc43)CC2C1 (centres unmarked) — Vd (male BALB/c mouse; plasma; intravenous; 1 mg/kg): 0.67 L/kg
CNCCN(C)c1cc(C#N)cc(CCc2cc(C)cc(N)n2)c1 — Vd (male BALB/c mouse; brain; intravenous; 2 mg/kg): 44 L/kg
